# High-throughput results (PubChem)
# Hits are enriched below; roughly 3.5% of the tested compounds scored in any of these assays.
# FN deposit inh: fibronectin deposition inhibition. AH1F fibroblasts, Alexa488-fibronectin deposition fluorescence, overnight. inhibition, % at 12.6 µM. hit rate 0.086% among 350,000. AID 743247;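 active = mean inhibition across replicates of 30% or more, regardless of how many single replicates reach that level; inconclusive = mean under 30% yet at least half of replicates reach 30%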
#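 test system = AH1F fibroblasts assembling fluorescent fibronectin matrix | quantity = 10000 AH1F cells per well | buffer or medium = DMEM plus 2% serum, read in PBS | doses = single dose, pinned | incubation = 1 h cell attachment, overnight exposure to compound and label | detection = fluorescence at 485 nm excitation, 525 nm emission | read-out basis = inhibition from reduced deposited-fibronectin fluorescence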
# Ecoli rRNA inh: selective bacterial rRNA inhibition in E. coli; E. coli WT GFP vs humanized-ribosome RFP mutants, fluorescence, 24 h; stronger effect = lower value; DMSO median 0, no signal -100; GFP signal change (wild-type ribosome), % (test concentration not listed); hit rate 1.6% among 350,000;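 active = significant combined selectivity score with lowered wild-type GFP, culture density cut under 30%, mutant RFP and density less affected; inactive = any of these conditions unmet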
# PGC1a acetyl inh: modulators of PGC1a acetylation | inhibition, % at 15.6 µM | hit rate 0.17% among 350,000 | U2OS PGC1a acetylation, AlphaScreen anti-acetyl-lysine; with virally co-expressed GCN5 acetyltransferase | AID 651687;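 active = every replicate shows inhibition of at least 40%; inconclusive = mean inhibition at least 40% but some replicate below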
# DENV2 CPE rescue: protects cells from dengue virus 2 cytopathic effect; CPE inhibition, % at 9.99 µM; hit rate 1.7% among 350,000; DENV2-infected cells, cytopathic effect rescue, plate reader; in the data active = CPE inhibition above about 20%, passing the limit was not always enough; inconclusive = no clear call, values can overlap the other calls; tested in BHK-21 cells
# PglD inh: blocks C. jejuni PglD acetyltransferase activity; hit rate 0.098% among 360,000; inhibition, % at 12.5 µM; purified PglD enzyme, DTNB colorimetric CoA detection; AID 602405; in the data active = inhibition above about 16%, passing the limit was not always enough; inconclusive = no clear call, values can overlap the other calls
# HIV Env fusion: blocks HIV Env-driven cell-cell fusion; HeLa-JRFL Env/CEM21 cell fusion, luciferase; inhibition, % at 12.3 µM; hit rate 1.1% among 360,000; AID 651610;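 active = mean replicate inhibition score of at least 50 and every replicate individually at or above 50; inconclusive = only one of the two criteria met; inactive = mean below 50 and not all replicates reaching 50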
# AID977621: wild-type E. coli growth inhibition versus H69 humanized strain – H69 mutant RFP, wild-type GFP, cherry-pick, dose response | shares compounds with Ecoli rRNA inh | fluorescence, 24 h | 1,900 tested, under 10 active | activity change, negative = inhibition at 50 µM | AID 977621;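 active = Wild-type ribosome reporter drop at least double the humanized mutant ribosome reporter drop, growth loss under a set limit; inconclusive = no clear call, values can overlap the other calls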;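 also: wild-type GFP and H69 mutant RFP strains grown together 50/50 in each well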
# AID977628: E. coli growth inhibition, wild-type GFP versus h24 humanized RFP strain, dose response, h24 mutant RFP vs wild-type GFP, cherry-pick. shares compounds with Ecoli rRNA inh. E. coli WT GFP strain growth, fluorescence, 24 h. activity change, negative = inhibition at 50 µM. 1,900 tested, under 10 active. AID 977628;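 active = compound lowering the normal-ribosome reporter at least twice as much as the humanized-ribosome reporter, growth loss under a set limit; inconclusive = no clear call, values can overlap the other calls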;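 also: wild-type GFP and h24 humanized RFP strains co-cultured 1 to 1 per well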
# Numbers stand for hits; – = inactive; ? = inconclusive; · = no result shown.
SMILES,FN deposit inh,Ecoli rRNA inh,PGC1a acetyl inh,DENV2 CPE rescue,PglD inh,HIV Env fusion,AID977621,AID977628
COc1ccc2c3c([nH]c2c1)[C@H](CO)N(S(C)(=O)=O)CC31CCN(C(=O)c2ccccc2)CC1,·,–,–,–,·,·,·,·
COc1ccc(CNC(=O)c2nc(S(=O)(=O)Cc3ccccc3)ncc2Cl)cc1,–,-16.2,–,–,–,–,–,–
O=C(CN1CCCCC1)Nc1ccccc1-c1ccccc1,·,-14.9,–,–,–,·,–,·
O=C(Nc1nc(-c2ccc3ccccc3c2)cs1)C1CCN(S(=O)(=O)c2cccs2)CC1,–,-15.3,·,–,·,–,–,–
CCOC(=O)C1NN=C(C(=O)c2ccccc2)C1c1ccc(OC)cc1 (centres undefined),–,-25,–,–,·,–,–,–
C[C@H]1CN([C@@H](C)CO)C(=O)c2cccc(NS(=O)(=O)c3ccc(F)cc3)c2O[C@H]1CN(C)S(C)(=O)=O,·,–,–,–,–,–,·,·
CCOc1ccccc1CNS(=O)(=O)c1cc(-c2cc(C)no2)ccc1OC,–,–,–,–,–,–,·,·
Cn1c(=O)n(C)c2cc([N+](=O)[O-])c(N3CCN(C(=O)c4cccc(F)c4)CC3)cc21,·,-18.0,·,–,·,–,–,?
CN(CC(=O)Nc1ccc(S(=O)(=O)N2CCCC2)cc1)CC(=O)Nc1ccc(F)c(F)c1F,–,-32.8,·,·,·,–,–,?
Cc1ccc(C)c(NC(=S)NCCSc2ccc(Cl)cc2)c1,–,·,·,·,·,–,·,·
O=C(O)c1ccc2c(c1)N(Cc1ccccc1)C(=O)c1ccccc1S2,–,-23.6,–,–,–,–,–,·
Nc1[nH]c(C(=O)c2ccccc2)c(-c2ccc(Br)cc2)c1C(=O)c1cccs1,–,-33.6,·,–,·,–,?,·
COCCn1c(SCC(=O)Nc2ccccc2OC)nc2ccccc21,–,-24,–,–,·,–,–,?
Clc1cccc(OCc2nc(-c3ccncc3)n[nH]2)c1,–,-22,·,–,·,–,–,·
O=C(Nc1ccc(F)cc1)N1C[C@H]2[C@@H](c3ccccc31)[C@@H](CO)N2C(=O)c1cccnc1,–,–,–,–,–,·,·,·
CCCC(=O)Nc1sc2c(c1C(=O)Nc1ccccn1)CCCC2,–,-30,–,–,–,–,–,–
COc1ccc(CC(=O)Oc2ccc(C)cc2C)cc1,–,-23,·,–,–,–,–,–
O=C(C[C@H]1CC[C@H]2[C@@H](COC[C@@H](O)CN2C(=O)Nc2ccc(Cl)cc2)O1)N1CCCCC1,–,-17.6,–,–,–,·,·,?
COc1ccccc1/C=C(/C(=O)OCC(=O)Nc1ccc(N(C)C)cc1)c1ccccc1,–,·,·,·,·,–,·,·
C[C@@H]1CN([C@@H](C)CO)C(=O)c2cc(C3=CCCC3)cnc2O[C@@H]1CN(C)C(=O)c1ccccc1,·,–,–,–,–,–,·,·
O=C(CC(F)(F)F)N1C[C@@H]2[C@H](c3ccccc31)[C@H](CO)N2C(=O)c1ccncc1,–,–,–,–,–,·,·,·
Cc1ccc(S(=O)(=O)N(C(=O)c2ccncc2)c2ccc(OC(=O)c3ccncc3)cc2)c(C)c1,–,-18,·,–,·,–,–,–
C=CCn1c(SCC(=O)N2CCCC2=O)nc2sc(CC)cc2c1=O,–,-23,–,–,–,–,–,?
C[C@@H]1CN([C@@H](C)CO)C(=O)c2cc(NC(=O)Nc3ccc(F)cc3)ccc2O[C@@H](C)CCCCO[C@@H]1CN(C)S(=O)(=O)c1cn(C)cn1,–,–,–,–,–,–,·,·
N#Cc1cccc(-c2ccc3c(c2)[C@@H]2[C@@H](CCN2S(=O)(=O)c2cccc(F)c2)[C@H](CO)N3)c1,–,-19,–,–,–,·,?,·
SMILES,FN deposit inh,Ecoli rRNA inh,PGC1a acetyl inh,DENV2 CPE rescue,PglD inh,HIV Env fusion,AID977621,AID977628
COc1ccc(CN2CCC3CC2c2cc(Cl)ccc23)cc1 (centres undefined),–,-21,–,–,·,–,?,?
CN1C(=O)[C@@](O)(c2cn(C)c3ccccc23)c2cc(F)ccc21,–,–,·,–,·,–,·,·
CN(C)S(=O)(=O)c1cc(NC(=O)CN2CCCc3ccccc32)ccc1Cl,–,–,–,–,–,–,·,·
C/C=C/c1ccc([C@H]2[C@@H](CO)N(C(=O)C3CCC3)[C@H]2CNC(=O)NC(C)C)cc1,·,–,–,–,–,·,·,·
O=C(Nc1cccc(O)c1)c1cccc(S(=O)(=O)Nc2cccc(O)c2)c1,–,-16,–,–,–,–,–,–
O=C(c1ccccc1)c1ccc2nc(-c3ccc(NC(=O)c4ccccc4Br)cc3)[nH]c2c1,·,-17,–,·,–,·,·,–
COc1ccc(/C=C/C(=O)c2ccc([N+](=O)[O-])o2)cc1,–,–,–,·,–,–,·,·
CCS(=O)(=O)Nc1ccc2c(c1)C(=O)N(C)C[C@H](OC)[C@@H](C)CN(C(=O)C1CCC1)[C@@H](C)CO2,·,·,–,–,–,–,·,·
CC(=O)Oc1ccc(N(C(C)=O)S(=O)(=O)c2ccc(Cl)cc2)c2ccccc12,–,-22.9,–,–,–,–,–,?
Cc1noc(C)c1NC(=O)Nc1ccc2c(c1)C(=O)N([C@H](C)CO)C[C@H](C)[C@@H](CN(C)C(=O)Nc1ccc3c(c1)OCO3)OCCCC[C@@H](C)O2,–,-37,–,–,–,–,–,?
Fc1ccc(N=C2NN=C(c3cc(F)ccc3F)CS2)cc1,–,–,·,–,·,–,·,·
COc1ccc(NC(=O)Nc2cccc3c2O[C@@H](CN(C)S(=O)(=O)c2ccc(OC)cc2)[C@@H](C)CN([C@@H](C)CO)C3=O)cc1,·,–,–,–,–,–,·,·
CCC(=O)N1[C@H](CO)[C@@H]2c3ccccc3N(C(=O)Nc3ccc(Cl)cc3)C[C@@H]21,–,-22,–,?,–,·,–,·
CN1CCN(C(=O)C[C@H]2CC[C@H]3[C@@H](COC[C@@H](O)CN3C(=O)Nc3ccc(Cl)cc3)O2)CC1,–,-19.0,–,–,–,·,·,?
CCN(CC(=O)NC(=O)NCc1ccco1)Cc1ccccc1,·,–,–,–,·,–,·,·
CC(=O)N1[C@@H]2c3ccc(-c4ccccc4)c(=O)n3C[C@H]1[C@H](CO)[C@H]2C(=O)NCCCN1CCOCC1,·,–,–,–,·,·,·,·
CC1(C)CC2CC(C)(CN2c2ncnc3ccccc23)C1 (centres undefined),·,-27,–,–,–,·,–,?
Cc1ccc(C(=O)COC(=O)CCC(=O)Nc2ccccc2Cl)cc1[N+](=O)[O-],·,·,–,·,–,–,·,·
Cc1cccc(-c2n[nH]c(S(C)(=O)=O)c2C#N)c1,–,–,·,–,·,–,·,·
